ChEMBL document CHEMBL1147809, “Tumor-cell-targeted methionine-enkephalin analogues containing unnatural amino acids: design, synthesis, and in vitro antitumor activity” (2006)
*1 amine or outer side, *2 acyl side, *3 side chain or, on linkers, in order; H or OH if unused. Where a SMILES comes first, the peptide text is derived from it. [ ]: non-standard residue; d: D form. X1 = O=C(C(N[*:1])C1C2CC3CC(C2)CC1C3)[*:2]

What follows are molecules tested on HeLa (assay: Antiproliferative activity against human HeLa cell line at 1000 uM relative to control).
Format: functional
Procedure, shortened: (§1)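 Cells from ATCC grown as monolayers in DMEM with 10% FBS, 2 mM glutamine, penicillin/streptomycin, 37 °C, 5% CO2. Seeded at 2 × 10^4 cells/mL, and after 24 h the medium was replaced with fresh medium containing compound (water/10% DMSO stock, PBS working dilutions 10^-3 to 10^-6 M). Exposure was 72 h, then MTT read-out. Growth % = (A_peptide − A_blank)/(A_control − A_blank) × 100, with inhibition taken relative to untreated cells. Values are means of three experiments run in triplicate.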
In the case of CSCC[C@H](NC(=O)[C@H](Cc1ccccc1)NC(=O)CNC(=O)C(NC(=O)[C@@H](N)Cc1ccc(O)cc1)C1C2CC3CC(C2)CC1C3)C(=O)O (stereo partly specified) (H-Y[X1]GFM-OH), the inhibition at 1000 µM is reported as 24.1%.

What follows are molecules tested on HBL (assay: Antiproliferative activity against human HBL cell line at 10 uM relative to control).
Format: functional
Procedure, shortened: as §1
In the case of CSCC[C@H](NC(=O)[C@H](Cc1ccccc1)NC(=O)CNC(=O)C(NC(=O)[C@@H](N)Cc1ccc(O)cc1)C1C2CC3CC(C2)CC1C3)C(=O)O (stereo partly specified) (H-Y[X1]GFM-OH), the inhibition at 10 µM is reported as 4.5%.

What follows are molecules tested on HBL (assay: Antiproliferative activity against human HBL cell line at 100 uM relative to control).
Format: functional
Procedure, shortened: as §1
Molecule CSCC[C@H](NC(=O)[C@H](Cc1ccccc1)NC(=O)CNC(=O)C(NC(=O)[C@@H](N)Cc1ccc(O)cc1)C1C2CC3CC(C2)CC1C3)C(=O)O (stereo partly specified) (H-Y[X1]GFM-OH) has an inhibition at 100 µM of 11.4%.

What follows are molecules tested on HBL (assay: Antiproliferative activity against human HBL cell line at 1000 uM relative to control).
Format: functional
Procedure, shortened: as §1
Molecule CSCC[C@H](NC(=O)[C@H](Cc1ccccc1)NC(=O)CNC(=O)C(NC(=O)[C@@H](N)Cc1ccc(O)cc1)C1C2CC3CC(C2)CC1C3)C(=O)O (stereo partly specified) (H-Y[X1]GFM-OH) has an inhibition at 1000 µM of 23.2%.

What follows are molecules tested on HT-29 (assay: Antiproliferative activity against human HT29 cell line at 10 uM relative to control).
Format: functional
Procedure, shortened: as §1
With CSCC[C@H](NC(=O)[C@H](Cc1ccccc1)NC(=O)CNC(=O)C(NC(=O)[C@@H](N)Cc1ccc(O)cc1)C1C2CC3CC(C2)CC1C3)C(=O)O (stereo partly specified) (H-Y[X1]GFM-OH) the inhibition at 10 µM was 6.6%.

The molecules below were run on HT-29 (assay: Antiproliferative activity against human HT29 cell line at 100 uM relative to control).
Format: functional
Procedure, shortened: as §1
CSCC[C@H](NC(=O)[C@H](Cc1ccccc1)NC(=O)CNC(=O)C(NC(=O)[C@@H](N)Cc1ccc(O)cc1)C1C2CC3CC(C2)CC1C3)C(=O)O (stereo partly specified) (H-Y[X1]GFM-OH) showed an inhibition at 100 µM of 5.1%.

Each molecule was assayed on HT-29 (assay: Antiproliferative activity against human HT29 cell line at 1000 uM relative to control).
Format: functional
Procedure, shortened: as §1
With CSCC[C@H](NC(=O)[C@H](Cc1ccccc1)NC(=O)CNC(=O)C(NC(=O)[C@@H](N)Cc1ccc(O)cc1)C1C2CC3CC(C2)CC1C3)C(=O)O (stereo partly specified) (H-Y[X1]GFM-OH) the inhibition at 1000 µM was 14.5%.

These molecules were tested on SW-620 (assay: Antiproliferative activity against human SW620 cell line at 10 uM relative to control).
Format: functional
Procedure, shortened: as §1
CSCC[C@H](NC(=O)[C@H](Cc1ccccc1)NC(=O)CNC(=O)C(NC(=O)[C@@H](N)Cc1ccc(O)cc1)C1C2CC3CC(C2)CC1C3)C(=O)O (stereo partly specified) (H-Y[X1]GFM-OH) was tested, and the inhibition at 10 µM was 13.1%.

The molecules below were run on SW-620 (assay: Antiproliferative activity against human SW620 cell line at 100 uM relative to control).
Format: functional
Procedure, shortened: as §1
Molecule CSCC[C@H](NC(=O)[C@H](Cc1ccccc1)NC(=O)CNC(=O)C(NC(=O)[C@@H](N)Cc1ccc(O)cc1)C1C2CC3CC(C2)CC1C3)C(=O)O (stereo partly specified) (H-Y[X1]GFM-OH) has an inhibition at 100 µM of 14.6%.

The molecules below were run on SW-620 (assay: Antiproliferative activity against human SW620 cell line at 1000 uM relative to control).
Format: functional
Procedure, shortened: as §1
In the case of CSCC[C@H](NC(=O)[C@H](Cc1ccccc1)NC(=O)CNC(=O)C(NC(=O)[C@@H](N)Cc1ccc(O)cc1)C1C2CC3CC(C2)CC1C3)C(=O)O (stereo partly specified) (H-Y[X1]GFM-OH), the inhibition at 1000 µM is reported as 38.4%.

These molecules were tested on Caco-2 (assay: Antiproliferative activity against human Caco-2 cell line at 10 uM relative to control).
Format: functional
Procedure, shortened: as §1
CSCC[C@H](NC(=O)[C@H](Cc1ccccc1)NC(=O)CNC(=O)C(NC(=O)[C@@H](N)Cc1ccc(O)cc1)C1C2CC3CC(C2)CC1C3)C(=O)O (stereo partly specified) (H-Y[X1]GFM-OH) was tested, and the inhibition at 10 µM was 10.9%.

Each molecule was assayed on Caco-2 (assay: Antiproliferative activity against human Caco-2 cell line at 100 uM relative to control).
Format: functional
Procedure, shortened: as §1
With CSCC[C@H](NC(=O)[C@H](Cc1ccccc1)NC(=O)CNC(=O)C(NC(=O)[C@@H](N)Cc1ccc(O)cc1)C1C2CC3CC(C2)CC1C3)C(=O)O (stereo partly specified) (H-Y[X1]GFM-OH) the inhibition at 100 µM was 12.1%.

What follows are molecules tested on Caco-2 (assay: Antiproliferative activity against human Caco-2 cell line at 1000 uM relative to control).
Format: functional
Procedure, shortened: as §1
CSCC[C@H](NC(=O)[C@H](Cc1ccccc1)NC(=O)CNC(=O)C(NC(=O)[C@@H](N)Cc1ccc(O)cc1)C1C2CC3CC(C2)CC1C3)C(=O)O (stereo partly specified) (H-Y[X1]GFM-OH) was tested, and the inhibition at 1000 µM was 8.1%.

The molecules below were run on MCF7 (assay: Antiproliferative activity against human MCF7 cell line at 100 uM relative to control).
Format: functional
Procedure, shortened: as §1
Work on CSCC[C@H](NC(=O)[C@H](Cc1ccccc1)NC(=O)CNC(=O)C(NC(=O)[C@@H](N)Cc1ccc(O)cc1)C1C2CC3CC(C2)CC1C3)C(=O)O (stereo partly specified) (H-Y[X1]GFM-OH) yielded an inhibition at 100 µM of 9.6%.

What follows are molecules tested on MCF7 (assay: Antiproliferative activity against human MCF7 cell line at 1000 uM relative to control).
Format: functional
Procedure, shortened: as §1
In the case of CSCC[C@H](NC(=O)[C@H](Cc1ccccc1)NC(=O)CNC(=O)C(NC(=O)[C@@H](N)Cc1ccc(O)cc1)C1C2CC3CC(C2)CC1C3)C(=O)O (stereo partly specified) (H-Y[X1]GFM-OH), the inhibition at 1000 µM is reported as 29.9%.

Each molecule was assayed on HEp-2 (assay: Antiproliferative activity against human HEp2 cell line at 10 uM relative to control).
Format: functional
Procedure, shortened: as §1
CSCC[C@H](NC(=O)[C@H](Cc1ccccc1)NC(=O)CNC(=O)C(NC(=O)[C@@H](N)Cc1ccc(O)cc1)C1C2CC3CC(C2)CC1C3)C(=O)O (stereo partly specified) (H-Y[X1]GFM-OH) showed an inhibition at 10 µM of 25.8%.

The molecules below were run on HEp-2 (assay: Antiproliferative activity against human HEp2 cell line at 100 uM relative to control).
Format: functional
Procedure, shortened: as §1
In the case of CSCC[C@H](NC(=O)[C@H](Cc1ccccc1)NC(=O)CNC(=O)C(NC(=O)[C@@H](N)Cc1ccc(O)cc1)C1C2CC3CC(C2)CC1C3)C(=O)O (stereo partly specified) (H-Y[X1]GFM-OH), the inhibition at 100 µM is reported as 34.7%.

Each molecule was assayed on HEp-2 (assay: Antiproliferative activity against human HEp2 cell line at 1000 uM relative to control).
Format: functional
Procedure, shortened: as §1
Work on CSCC[C@H](NC(=O)[C@H](Cc1ccccc1)NC(=O)CNC(=O)C(NC(=O)[C@@H](N)Cc1ccc(O)cc1)C1C2CC3CC(C2)CC1C3)C(=O)O (stereo partly specified) (H-Y[X1]GFM-OH) yielded an inhibition at 1000 µM of 44.5%.

Each molecule was assayed on HeLa (assay: Antiproliferative activity against human HeLa cell line at 10 uM relative to control).
Format: functional
Procedure, shortened: as §1
For CSCC[C@H](NC(=O)[C@H](Cc1ccccc1)NC(=O)CNC(=O)C(NC(=O)[C@@H](N)Cc1ccc(O)cc1)C1C2CC3CC(C2)CC1C3)C(=O)O (stereo partly specified) (H-Y[X1]GFM-OH), the inhibition at 10 µM was 9.5%.

Each molecule was assayed on HeLa (assay: Antiproliferative activity against human HeLa cell line at 100 uM relative to control).
Format: functional
Procedure, shortened: as §1
CSCC[C@H](NC(=O)[C@H](Cc1ccccc1)NC(=O)CNC(=O)C(NC(=O)[C@@H](N)Cc1ccc(O)cc1)C1C2CC3CC(C2)CC1C3)C(=O)O (stereo partly specified) (H-Y[X1]GFM-OH) was tested, and the inhibition at 100 µM was 15.4%.

These molecules were tested on SW-620 (assay: Antiproliferative activity against human SW620 cell line at 1 uM relative to control).
Format: functional
Procedure, shortened: as §1
Molecule CSCC[C@H](NC(=O)[C@H](Cc1ccccc1)NC(=O)CNC(=O)C(NC(=O)[C@@H](N)Cc1ccc(O)cc1)C1C2CC3CC(C2)CC1C3)C(=O)O (stereo partly specified) (H-Y[X1]GFM-OH) has an inhibition at 1 µM of 26.4%.

What follows are molecules tested on Caco-2 (assay: Antiproliferative activity against human Caco-2 cell line at 1 uM relative to control).
Format: functional
Procedure, shortened: as §1
Molecule CSCC[C@H](NC(=O)[C@H](Cc1ccccc1)NC(=O)CNC(=O)C(NC(=O)[C@@H](N)Cc1ccc(O)cc1)C1C2CC3CC(C2)CC1C3)C(=O)O (stereo partly specified) (H-Y[X1]GFM-OH) has an inhibition at 1 µM of 17.7%.

Each molecule was assayed on HEp-2 (assay: Antiproliferative activity against human HEp2 cell line at 1 uM relative to control).
Format: functional
Procedure, shortened: as §1
CSCC[C@H](NC(=O)[C@H](Cc1ccccc1)NC(=O)CNC(=O)C(NC(=O)[C@@H](N)Cc1ccc(O)cc1)C1C2CC3CC(C2)CC1C3)C(=O)O (stereo partly specified) (H-Y[X1]GFM-OH) gave an inhibition at 1 µM of 13.7%.

The molecules below were run on HeLa (assay: Antiproliferative activity against human HeLa cell line at 1 uM relative to control).
Format: functional
Procedure, shortened: as §1
Molecule CSCC[C@H](NC(=O)[C@H](Cc1ccccc1)NC(=O)CNC(=O)C(NC(=O)[C@@H](N)Cc1ccc(O)cc1)C1C2CC3CC(C2)CC1C3)C(=O)O (stereo partly specified) (H-Y[X1]GFM-OH) has an inhibition at 1 µM of 8.5%.

These molecules were tested on HBL (assay: Antiproliferative activity against human HBL cell line at 1 uM relative to control).
Format: functional
Procedure, shortened: as §1
Molecule CSCC[C@H](NC(=O)[C@H](Cc1ccccc1)NC(=O)CNC(=O)C(NC(=O)[C@@H](N)Cc1ccc(O)cc1)C1C2CC3CC(C2)CC1C3)C(=O)O (stereo partly specified) (H-Y[X1]GFM-OH) has an inhibition at 1 µM of 2.4%.

Each molecule was assayed on HT-29 (assay: Antiproliferative activity against human HT29 cell line at 1 uM relative to control).
Format: functional
Procedure, shortened: as §1
CSCC[C@H](NC(=O)[C@H](Cc1ccccc1)NC(=O)CNC(=O)C(NC(=O)[C@@H](N)Cc1ccc(O)cc1)C1C2CC3CC(C2)CC1C3)C(=O)O (stereo partly specified) (H-Y[X1]GFM-OH) showed an inhibition at 1 µM of 16.2%.
